# Measurements from ChEMBL document CHEMBL1126705, “16 beta-([18F]fluoro)estrogens: systematic investigation of a new series of fluorine-18-labeled estrogens as potential imaging agents for estrogen-receptor-positive breast tumors” (J Med Chem, 1993).
# Experiments:
# Rattus norvegicus [1] = experiment: Tested in vivo for the biodistribution in rat ovaries after 3 hours following an intravenous dose of 50 microCi of drug in 10%ethanol saline; format: ADME, organism-based, Female gonad
# Summary of the method: (§1)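 Immature (25-day-old) female Sprague-Dawley rats, ether-anesthetized, given the fluorine-18-labeled estrogen by femoral vein injection in 10% ethanol saline. […] Other groups were killed by decapitation at 1 or 3 h. Blood and organs were weighed and gamma-counted. Data are % injected dose/g, mean ± SD, typically n = 5 per group.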
# Rattus norvegicus [2] = experiment: Tested in vivo for the biodistribution in rat kidney after 3 hours following an intravenous dose of 50 microCi of drug in 10%ethanol saline; format: ADME, organism-based
# Summary of the method: (§2)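 Ether-anesthetized 25-day-old female Sprague-Dawley rats (~40–53 g) got the [18F] tracer in 10% ethanol saline via femoral vein. Rats were decapitated at 1 or 3 h, and blood and organs were weighed and gamma-counted. Values are % injected dose/g as mean ± SD, n = 5 per time point.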
# Rattus norvegicus [3] = experiment: Tested in vivo for the biodistribution in rat thymus at 1 hour after intravenous dose of 50 microCi of drug in 10%ethanol saline; format: ADME, organism-based; summary of the method: as §1
# Rattus norvegicus [4] = experiment: Tested in vivo for the biodistribution in rat muscle after 3 hours following an intravenous dose of 50 microCi of drug in 10%ethanol saline; format: ADME, organism-based, Muscle tissue; summary of the method: as §1
# [5] = target: T1, Sex hormone-binding globulin (Homo sapiens) (UniProt P04278); experiment: Relative binding affinity against sex steroid binding protein (SBP)
# T1 sequence (whole entry): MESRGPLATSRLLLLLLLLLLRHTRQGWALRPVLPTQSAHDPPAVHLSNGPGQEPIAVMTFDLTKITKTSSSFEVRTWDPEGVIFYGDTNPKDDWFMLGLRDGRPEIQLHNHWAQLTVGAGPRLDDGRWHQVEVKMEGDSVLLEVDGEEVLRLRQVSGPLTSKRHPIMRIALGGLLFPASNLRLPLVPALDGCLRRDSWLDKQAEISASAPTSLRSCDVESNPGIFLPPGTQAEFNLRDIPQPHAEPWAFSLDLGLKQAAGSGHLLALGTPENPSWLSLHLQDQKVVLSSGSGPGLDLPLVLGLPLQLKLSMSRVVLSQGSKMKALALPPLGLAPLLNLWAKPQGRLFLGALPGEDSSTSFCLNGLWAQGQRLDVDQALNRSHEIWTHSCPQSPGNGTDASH
# Rattus norvegicus [6] = experiment: Tested in vivo for the biodistribution in rat fat after 3 hours following an intravenous dose of 50 microCi of drug in 10%ethanol saline; format: ADME, organism-based, Adipose tissue; summary of the method: as §2
# Rattus norvegicus [7] = experiment: Tested in vivo for the biodistribution in rat thymus after 3 hours following an intravenous dose of 50 microCi of drug in 10%ethanol saline; format: ADME, organism-based; summary of the method: as §1
# Rattus norvegicus [8] = experiment: Tested in vivo for the biodistribution in rat fat at 1 hour after intravenous dose of 50 microCi of the drug and 15 ug of estradiol; format: ADME, organism-based, Adipose tissue
# Rattus norvegicus [9] = experiment: Tested in vivo for the biodistribution in rat bone at 1 hour after intravenous dose of 50 microCi of the drug and 15 ug of estradiol; format: ADME, organism-based, Bone element
# Rattus norvegicus [10] = experiment: Tested in vivo for the biodistribution in rat liver after 3 hours following an intravenous dose of 50 microCi of drug in 10%ethanol saline; format: ADME, organism-based; summary of the method: as §1
# Rattus norvegicus [11] = experiment: Tested in vivo for the biodistribution in rat uterus/muscle after 3 hours following an intravenous dose of 50 microCi of drug in 10%ethanol saline; format: ADME, organism-based, Muscle tissue
# Summary of the method: (§3)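 Female Sprague-Dawley rats, 25 days old (~40–53 g), ether-anesthetized, given the 18F-labeled estrogen iv via femoral vein in 10% ethanol saline. […] Others were sacrificed by decapitation at 1 or 3 h. Blood and organs were excised, weighed and gamma counted as % injected dose/g, mean ± SD, typically n = 5 (4–6).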
# Rattus norvegicus [12] = experiment: Tested in vivo for the biodistribution in rat ovaries at 1 hour after intravenous dose of 50 microCi of the drug and 15 ug of estradiol; format: ADME, organism-based, Female gonad; summary of the method: as §1
# Rattus norvegicus [13] = experiment: Tested in vivo for the biodistribution in rat bone at 1 hour after intravenous dose of 50 microCi of drug in 10%ethanol saline; format: ADME, organism-based, Bone element; summary of the method: as §2
# Rattus norvegicus [14] = experiment: Tested in vivo for the biodistribution in rat liver at 1 hour after intravenous dose of 50 microCi of the drug and 15 u g of estradiol; format: ADME, organism-based; summary of the method: as §1
# Rattus norvegicus [15] = experiment: Tested in vivo for the biodistribution in rat uterus/blood at 1 hour after intravenous dose of 50 microCi of the drug and 15 ug of estradiol; format: ADME, organism-based; summary of the method: as §3
# Rattus norvegicus [16] = experiment: Tested in vivo for the biodistribution in blood of female rat at 1 hour after intravenous dose of 50 microCi of drug in 10%ethanol saline; format: ADME, organism-based; summary of the method: as §2
# [17] = target: T2, Alpha-fetoprotein (Rattus norvegicus) (UniProt P02773); experiment: Relative binding affinity for Alphafetoprotein
# T2 sequence (whole entry): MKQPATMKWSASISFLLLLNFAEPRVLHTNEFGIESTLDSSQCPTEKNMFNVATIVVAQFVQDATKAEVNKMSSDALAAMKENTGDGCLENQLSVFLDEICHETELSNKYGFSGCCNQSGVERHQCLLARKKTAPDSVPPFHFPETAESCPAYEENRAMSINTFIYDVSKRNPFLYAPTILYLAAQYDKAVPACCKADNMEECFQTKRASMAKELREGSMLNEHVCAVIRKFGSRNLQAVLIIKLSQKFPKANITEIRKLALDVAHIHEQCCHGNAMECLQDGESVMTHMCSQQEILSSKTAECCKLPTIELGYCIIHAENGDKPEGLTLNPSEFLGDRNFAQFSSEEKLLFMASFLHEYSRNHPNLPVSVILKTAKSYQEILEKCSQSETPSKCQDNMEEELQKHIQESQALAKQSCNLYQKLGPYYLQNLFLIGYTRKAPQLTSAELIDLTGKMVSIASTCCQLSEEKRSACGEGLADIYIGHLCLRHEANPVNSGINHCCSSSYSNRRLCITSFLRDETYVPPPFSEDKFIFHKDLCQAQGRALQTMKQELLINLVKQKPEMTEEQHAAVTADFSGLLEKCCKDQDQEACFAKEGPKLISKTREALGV
# Rattus norvegicus [18] = experiment: Tested in vivo for the biodistribution in rat muscle at 1 hour after intravenous dose of 50 microCi of the drug and 15 ug of estradiol; format: ADME, organism-based, Muscle tissue; summary of the method: as §1
# Rattus norvegicus [19] = experiment: Tested in vivo for the biodistribution in blood of female rat at 1 hour after intravenous dose of 50 microCi of the drug and 15 u g of estradiol; format: ADME, organism-based
# [20] = target: T3, Estrogen receptor (Rattus norvegicus) (UniProt P06211+Q62986)
# Rattus norvegicus [21] = experiment: Tested in vivo for the biodistribution in blood of female rat after 3 hours following an intravenous dose of 50 microCi of drug in 10%ethanol saline; format: ADME, organism-based; summary of the method: as §2
# [22] = Partition coefficient (logP); format: physicochemical; settings: octanol/water
# Summary of the method: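 Octanol/water log P estimated from log k'w measured by reversed-phase HPLC (Minick method) on a C8 silica column.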
# Rattus norvegicus [23] = experiment: Tested in vivo for the biodistribution in rat liver at 1 hour after intravenous dose of 50 microCi of drug in 10%ethanol saline; format: ADME, organism-based; summary of the method: as §1
# [24] = target: T3, Estrogen receptor (Rattus norvegicus); remark: listed apart in the source
# Rattus norvegicus [25] = experiment: Tested in vivo for the biodistribution in rat muscle at 1 hour after intravenous dose of 50 microCi of drug in 10%ethanol saline; format: ADME, organism-based, Muscle tissue; summary of the method: as §1
# Rattus norvegicus [26] = experiment: Tested in vivo for the biodistribution in rat uterus/blood after 3 hours following an intravenous dose of 50 microCi of drug in 10%ethanol saline; format: ADME, organism-based; summary of the method: as §3
# Rattus norvegicus [27] = experiment: Tested in vivo for the biodistribution in rat kidney at 1 hour after intravenous dose of 50 microCi of drug in 10%ethanol saline; format: ADME, organism-based; summary of the method: as §2
# Rattus norvegicus [28] = experiment: Tested in vivo for the biodistribution in rat uterus at 1 hour after intravenous dose of 50 microCi of the drug and 15 ug of estradiol; format: ADME, organism-based; summary of the method: as §3
# Rattus norvegicus [29] = experiment: Tested in vivo for the biodistribution in rat uterus at 1 hour after intravenous dose of 50 microCi of drug in 10%ethanol saline; format: ADME, organism-based; summary of the method: as §3
# Rattus norvegicus [30] = experiment: Tested in vivo for the biodistribution in rat uterus/muscle at 1 hour after intravenous dose of 50 microCi of the drug and 15 ug of estradiol; format: ADME, organism-based, Muscle tissue; summary of the method: as §3
# Rattus norvegicus [31] = experiment: Tested in vivo for the biodistribution in rat uterus/blood at 1 hour after intravenous dose of 50 microCi of drug in 10%ethanol saline; format: ADME, organism-based; summary of the method: as §3
# Rattus norvegicus [32] = experiment: Tested in vivo for the biodistribution in rat bone after 3 hours following an intravenous dose of 50 microCi of drug in 10%ethanol saline; format: ADME, organism-based, Bone element; summary of the method: as §2
# Rattus norvegicus [33] = experiment: Tested in vivo for the biodistribution in rat uterus after 3 hours following an intravenous dose of 50 microCi of drug in 10%ethanol saline; format: ADME, organism-based; summary of the method: as §1
# Rattus norvegicus [34] = experiment: Tested in vivo for the biodistribution in rat fat at 1 hour after intravenous dose of 50 microCi of drug in 10%ethanol saline; format: ADME, organism-based, Adipose tissue; summary of the method: as §2
# Rattus norvegicus [35] = experiment: Tested in vivo for the biodistribution in rat ovaries at 1 hour after intravenous dose of 50 microCi of drug in 10%ethanol saline; format: ADME, organism-based, Female gonad; summary of the method: as §1
# Rattus norvegicus [36] = experiment: Tested in vivo for the biodistribution in rat thymus at 1 hour after intravenous dose of 50 microCi of the drug and 15 ug of estradiol; format: ADME, organism-based; summary of the method: as §1
# Rattus norvegicus [37] = experiment: Tested in vivo for the biodistribution in rat kidney at 1 hour after intravenous dose of 50 microCi of the drug and 15 u g of estradiol; format: ADME, organism-based; summary of the method: as §1
# Rattus norvegicus [38] = experiment: Tested in vivo for the biodistribution in rat uterus/muscle at 1 hour after intravenous dose of 50 microCi of drug in 10%ethanol saline; format: ADME, organism-based, Muscle tissue; summary of the method: as §3
smiles,measurement,setting,value
C#C[C@]1(O)[C@@H](F)C[C@H]2[C@@H]3CCc4cc(O)ccc4[C@H]3[C@@H](OC)C[C@@]21C,Injected,Rattus norvegicus [1],3.51%
same,Injected,Rattus norvegicus [2],0.973%
same,Injected,Rattus norvegicus [3],0.852%
same,Injected,Rattus norvegicus [4],0.389%
same,relative binding affinity (RBA),[5],0.037
same,Injected,Rattus norvegicus [6],0.858%
same,Injected,Rattus norvegicus [7],0.454%
same,Injected,Rattus norvegicus [8],0.679%
same,Injected,Rattus norvegicus [9],1.477%
same,Injected,Rattus norvegicus [10],2.129%
same,Injected,Rattus norvegicus [11],32.76%
same,Injected,Rattus norvegicus [12],1.661%
same,Injected,Rattus norvegicus [13],1.384%
same,Injected,Rattus norvegicus [14],3.708%
same,Injected,Rattus norvegicus [15],7.52%
same,Injected,Rattus norvegicus [16],0.284%
same,relative binding affinity (RBA),[17],< 0.01
same,Injected,Rattus norvegicus [18],0.525%
same,Injected,Rattus norvegicus [19],0.38%
same,NSB,[20],0.67
same,Injected,Rattus norvegicus [21],0.101%
same,logP,[22],2.87
same,Injected,Rattus norvegicus [23],3.244%
same,BSI,[24],116
same,Injected,Rattus norvegicus [25],0.739%
same,Injected,Rattus norvegicus [26],129.8%
same,Injected,Rattus norvegicus [27],1.961%
same,Injected,Rattus norvegicus [28],2.548%
same,Injected,Rattus norvegicus [29],18.26%
same,Injected,Rattus norvegicus [30],5.25%
same,Injected,Rattus norvegicus [31],66.26%
same,Injected,Rattus norvegicus [32],2.007%
same,Injected,Rattus norvegicus [33],12.99%
same,Injected,Rattus norvegicus [34],1.538%
same,Injected,Rattus norvegicus [35],5.2%
same,Injected,Rattus norvegicus [36],0.44%
same,Injected,Rattus norvegicus [37],1.038%
same,Injected,Rattus norvegicus [38],24.31%
C[C@]12CC[C@@H]3c4ccc(O)cc4CC[C@H]3[C@@H]1CC[C@@H]2O [ESTRADIOL],relative binding affinity (RBA),[5],100
same,relative binding affinity (RBA),[17],100
same,logP,[22],3.26
C#C[C@]1(O)CC[C@H]2[C@@H]3CCc4cc(O)ccc4[C@H]3CC[C@@]21C [ETHINYL ESTRADIOL],relative binding affinity (RBA),[5],1.81
same,relative binding affinity (RBA),[17],3.51
same,logP,[22],3.42
CO[C@H]1C[C@]2(C)[C@@H](O)CC[C@H]2[C@@H]2CCc3cc(O)ccc3[C@H]21,relative binding affinity (RBA),[5],1.72
same,relative binding affinity (RBA),[17],0.26
same,NSB,[20],0.57
same,logP,[22],2.72
same,BSI,[24],151
C#C[C@]1(O)CC[C@H]2[C@@H]3CCc4cc(O)ccc4[C@H]3[C@@H](OC)C[C@@]21C [MOXESTROL],relative binding affinity (RBA),[5],0.071
same,relative binding affinity (RBA),[17],0.023
same,NSB,[20],0.76
same,logP,[22],3.01
same,BSI,[24],243
CCC1C[C@]2(C)[C@@H](O)CC[C@H]2[C@@H]2CCc3cc(O)ccc3[C@@H]12 (some centres undefined),relative binding affinity (RBA),[5],40.8
same,relative binding affinity (RBA),[17],1.21
same,NSB,[20],2.1
same,logP,[22],3.9
same,BSI,[24],648
C#C[C@]1(O)CC[C@H]2[C@@H]3CCc4cc(O)ccc4[C@H]3C(CC)C[C@@]21C (some centres undefined),relative binding affinity (RBA),[5],41.2
same,relative binding affinity (RBA),[17],0.347
same,NSB,[20],2.86
same,logP,[22],4.28
same,BSI,[24],331
